Converted amounts (≈) assume the structure as drawn.

Data set [1] addresses T1, human mEH (Homo sapiens, UniProt P07099).
T1 sequence (P07099 1-455): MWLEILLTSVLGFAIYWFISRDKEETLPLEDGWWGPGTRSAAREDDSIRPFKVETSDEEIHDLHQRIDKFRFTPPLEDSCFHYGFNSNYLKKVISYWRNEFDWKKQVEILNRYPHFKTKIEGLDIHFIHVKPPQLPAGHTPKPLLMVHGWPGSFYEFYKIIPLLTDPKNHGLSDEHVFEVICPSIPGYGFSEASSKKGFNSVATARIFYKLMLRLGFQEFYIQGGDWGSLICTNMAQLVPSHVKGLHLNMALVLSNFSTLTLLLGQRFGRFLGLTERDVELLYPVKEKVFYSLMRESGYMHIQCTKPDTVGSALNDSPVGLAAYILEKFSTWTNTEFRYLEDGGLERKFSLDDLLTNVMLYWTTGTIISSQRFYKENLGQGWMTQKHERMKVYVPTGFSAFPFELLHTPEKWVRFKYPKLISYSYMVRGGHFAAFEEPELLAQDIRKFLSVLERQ
As to the kind of experiment: Kinetic constants determination, human mEH. Conditions: lower than for cSO. In kind it is biochemical.

Data set [2] deals with T1, human mEH. As to the kind of experiment: Specific activity of human mEH for absorbent/fluorescent substrates. In kind it is biochemical. Conditions: [S] 50 μM, pH 9.0, 37°C, fluorescent substrates. In short, it runs like this:
(§1)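 Partially purified recombinant enzyme (0.5–80 μg/mL final) in 100 mM Tris/HCl pH 9.0 with 0.1 mg/mL BSA, preincubated 5 min at 37°C. Substrate added at 50 μM final from 5 mM DMSO stock; buffer-only wells gave background. Read kinetically for 5 min: 4-nitrophenol at 450 nm, or fluorescence (coumarin ex 355/em 450; naphthaldehyde ex 330/em 465). Signals converted via standard curves (0.005–0.5 μM); 8 replicates.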

The target in data set [3] is T2, rat mEH (Rattus norvegicus, UniProt P07687).
T2 sequence (P07687 1-455): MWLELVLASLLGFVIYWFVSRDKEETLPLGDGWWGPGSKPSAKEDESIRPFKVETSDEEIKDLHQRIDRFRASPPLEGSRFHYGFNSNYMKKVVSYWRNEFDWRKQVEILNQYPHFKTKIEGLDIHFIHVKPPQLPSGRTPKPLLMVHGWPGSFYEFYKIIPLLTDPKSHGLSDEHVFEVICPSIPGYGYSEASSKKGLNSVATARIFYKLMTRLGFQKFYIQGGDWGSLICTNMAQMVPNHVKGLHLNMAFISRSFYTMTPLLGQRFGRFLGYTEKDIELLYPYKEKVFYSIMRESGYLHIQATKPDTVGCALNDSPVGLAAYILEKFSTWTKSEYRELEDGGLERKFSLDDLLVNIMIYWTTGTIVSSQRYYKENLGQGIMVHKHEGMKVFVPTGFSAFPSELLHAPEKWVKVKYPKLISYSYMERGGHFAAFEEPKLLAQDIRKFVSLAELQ
Put plainly: Specific activity of rat mEH for absorbent/fluorescent substrates. The class given is biochemical. The settings on record: [S] 50 μM, pH 9.0, 37°C, fluorescent substrates. The essentials: as §1

Data set [4] addresses T1, human mEH. Put plainly: Assay conditions optimization with substrate 11, human mEH. In kind it is biochemical. The essentials:
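Recombinant human mEH from baculovirus, partially purified. Enzyme titrated at 0–10 μg/mL final against 25 μM fluorogenic glycidyl carbonate substrate, in 0.1 M Tris/HCl pH 9.0 with 0.1 mg/mL BSA at 37°C, followed over 30 min. Then 1.6 μg/mL enzyme with substrate compared across six buffers (three pH values) at 30 and 37°C over 10 min, against enzyme-free background. 6-Methoxy-2-naphthaldehyde read at ex 330/em 465 nm.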

The target in data set [5] is T1, human mEH. As to the kind of experiment: High throughput screening end-point assay with 11, human mEH. The settings on record: average, n = 4 for each enzyme, 30 min end-point. The class given is biochemical. The essentials:
(§2)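 End-point screen of a pesticide library at 10 μM final. Recombinant partially purified enzyme (human 1.6, rat 0.5 μg/mL final) in 100 mM Tris/HCl pH 8.5 with 0.1 mg/mL BSA, preincubated with compounds 5 min at 30°C. Substrate added to 25 μM, then 30 min at room temperature in the dark before fluorescence reading (ex 330/em 465 nm). Buffer-only background and full-activity control wells; duplicate averages.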

A further data set is described as follows: Substrate solubility. Conditions: assay buffer, pH 9. The class given is physicochemical.
Another data set is described as follows: Background. The class given is physicochemical. In short, it runs like this:
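Enzyme-free control wells held Tris/HCl (100 mM, pH 9.0, 0.1 mg/mL BSA), preincubated 5 min at 37°C. Substrate was added from a 5 mM DMSO stock working solution to 50 μM final, and product was read kinetically for 5 min. Read-out was 4-nitrophenol absorbance at […] fluorescence (ex 355/em 450 or ex 330/em 465 nm). Signals were converted to molar amounts via 0.005–0.5 μM standard curves; 8 replicates.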

Data set [6] deals with T2, rat mEH. As to the kind of experiment: High throughput screening end-point assay with 11, rat mEH. Conditions: average, n = 4 for each enzyme, 30 min end-point. In kind it is biochemical. In short, it runs like this: as §2
Data set [7] deals with T2, rat mEH. Put plainly: Kinetic constants determination, rat mEH. The class given is biochemical. Conditions: greater.
[8] abbreviates: HmEH 1.6 μg/mL, 25 μM 11, Tris/HCl pH 9.0, 37°C.

For the compound `COc1ccc2cc(C(C#N)OC(=O)OCC3CO3)ccc2c1` (centres unmarked) [compound 11, Cyano(6-methoxynaphthalen-2-yl)methyl (oxiran-2-ylmethyl) Carbonate], the “KM relative to cSO, human mEH” value on human mEH [1] is on record as approximately 40 fold. Moreover, on human mEH [2], the “Human mEH S/B” value was 4, the “Human mEH Spec. act.” value stood at 25 ± 2 nmol/min/mg and the “Human mEH Z'” value was 0.66. Besides, at rat mEH [3], the “Rat mEH S/B” value came to 5, the “Rat mEH S/N” value stood at 48, the “Rat mEH Spec. act.” value was found to be 68 ± 4 nmol/min/mg and the “Rat mEH Z'” value came to 0.73. Also, at human mEH [4] (setting [8]), the “signal to background ratio (S/B)” value is recorded as “≈ 3” and the “signal to noise ratio (S/N)” value is “≈ 40”. The “decrease of catalytic activity of human mEH on reducing temperature” value at human mEH [4] (incubation temperature from 37 to 30 °C, all buffers tested, 25 μM 11) is “≈ 30%”. Moreover, at human mEH [5], the “S/N of HTS assay” value is reported as more than 30 and the “Z' of HTS assay” value is reported as 0.69 ± 0.03. In addition, the solubility – broadly, the dissolved amount per volume that the medium holds – in the data set “Substrate solubility” is approximately 50 µM (≈ 15.7 µg/mL). The “reduction of background hydrolysis on reducing pH” value in the data set “Background” (Tris/HCl, pH reduced from 9.0 to 8.5, 25 μM 11) is listed as “≈ 30%”. Also, the background hydrolysis in “Background” ([S] 50 μM, Tris/HCl 100 mM pH 9.0, 0.1 mg/mL BSA, 37°C, fluorescent substrates) worked out at 0.018 ± 0.003 nmol/min. Also, the “reduction of background hydrolysis on reducing temperature” value in the data set “Background” (incubation temperature from 37 to 30 °C, 25 μM 11) was “at least 50%”. In addition, at rat mEH [6], the “S/N of HTS assay” value is listed as more than 30 and the “Z' of HTS assay” value is listed as 0.69 ± 0.03. The “VM/KM relative to cSO and 9, rat mEH” value at rat mEH [7] stood at 10 fold.
